The values below come from ChEMBL document CHEMBL1146022, “Replacement of the metabolically labile methyl esters in the alkenyldiarylmethane series of non-nucleoside reverse transcriptase inhibitors with isoxazolone, isoxazole, oxazolone, or cyano substituents” (J Med Chem, 2006).

As usually defined, the EC50 is the midpoint of the concentration-response curve. Low values mean greater potency, high ones weaker potency. A word on the half-life: it is the time in which the quantity being followed falls by half. What is called CC50 is the concentration at which the toxic effect on the cells reaches its halfway point. As a reminder, the IC50 is the concentration at which inhibition is half-maximal.

Data set [1] relates to Human immunodeficiency virus 1. The data set is described as follows: Antiviral activity against HIV1 RF in CEM-SS cells by MTS cytoprotection assay. It counts as functional, organism-based. The note with it: Human immunodeficiency virus 1, RF. An outline of the steps: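 CEM-SS cells infected with HIV-1 RF; cytoprotection against viral cytopathic effect read by MTS assay. EC50 taken as the concentration giving 50% inhibition of cytopathicity.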

Data set [2] can be described thus: Half life in rat plasma. It is filed as ADME. An outline of the steps: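 In vitro hydrolytic stability in rat plasma, with 1,1-diphenylethylene or benzophenone as internal standard. Half-life reported in minutes with SD.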
In data set [3] the test system is MT4. The data set is described as follows: Cytotoxicity against mock-infected MT4 cells. The note with it: Homo sapiens. It is filed as functional.
For data set [4], the system named is Human immunodeficiency virus 2. In words: Antiviral activity against HIV2 ROD in MT4 cells by MTT assay. The following applies: Human immunodeficiency virus 2, ROD. It is filed as functional, organism-based. The gist of the method: (§1)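 MT-4 cells infected with HIV-1 IIIB or HIV-2 ROD; protection from virus-induced cytopathicity read by MTT assay. EC50 taken as the concentration giving 50% inhibition of cytopathicity.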
(Tetrazolium assays rely on reduction of a dye to a coloured formazan, in cell work by metabolically active cells.)

Data set [5] has as its system CEM-SS. In words: Cytotoxicity against mock-infected CEM-SS cells. It is filed as functional. The following applies: Homo sapiens.
Data set [6] deals with Human immunodeficiency virus type 1 reverse transcriptase (Human immunodeficiency virus 1, UniProt Q72547). The data set is described as follows: Inhibition of recombinant HIV1 reverse transcriptase measured as inhibition of incorporation of [32P]GTP in rCDG primer. It is filed as functional. The gist of the method: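 Purified recombinant HIV-1 RT p66/p51 heterodimer. Polymerase activity followed as [32P]GTP incorporation on poly(rC)/oligo(dG) homopolymer template-primer. IC50 taken from inhibition of incorporation.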

Data set [7] deals with Human immunodeficiency virus 1. In words: Antiviral activity against HIV1 3B in MT4 cells by MTT assay. It is filed as functional, organism-based. The note with it: Human immunodeficiency virus 1, 3B. An outline of the steps:
as §1

Take `COC(=O)CCC/C=C(\c1cccc(C#N)c1)c1cc(C)c(OC)c(C(=O)OC)c1`: the EC50 in data set [1] was 0.46 µM; in data set [4], greater than 10.6 µM; in data set [7], 0.47 µM. The molecule also registered a half-life in data set [2] of 1.32 min. The CC50 in data set [3] turned out to be 10.6 µM; in data set [5] it was 10.9 µM. Besides, in data set [6], the IC50 worked out at 0.54 µM.
Take `COC(=O)CCCC=C(c1cccc(C#N)c1)c1cc(C)c2oc(=O)n(C)c2c1`: the EC50 was greater than 100 µM in data set [1], greater than 54.2 µM in data set [4] and greater than 54.2 µM in data set [7]. Moreover, in data set [2], the half-life is 1.18 min. Besides, the values for the CC50 in data set [3] and in data set [5] were 54.2 µM and 12.9 µM, respectively. In addition, the IC50 in data set [6] was 26.4 µM.
As to `COC(=O)CCC/C=C(\c1cc(C)c(OC)c(C(=O)OC)c1)c1cc(C)c2on(C)c(=O)c2c1`, the EC50 was 1.1 µM in data set [1], greater than 27.1 µM in data set [4] and 3.1 µM in data set [7]. The half-life in data set [2] came to 1.85 min. Also, the CC50 in data set [3] was 27.1 µM; in data set [5] it was greater than 5 µM. The IC50 in data set [6] worked out at 2 µM.
In the case of `COC(=O)CCCC=C(c1cccc(C#N)c1)c1cc(C)c2on(C)c(=O)c2c1`, in data set [1], the EC50 is greater than 100 µM. The same molecule had a CC50 in data set [5] of 14 µM. The IC50 in data set [6] came to 49.6 µM.
On to `COC(=O)CCC/C=C(/c1cc(C)c(OC)c(C(=O)OC)c1)c1cc(C)c2oc(=O)n(C)c2c1`, for which the EC50 in data set [1] amounted to 0.03 µM; in data set [7], 0.09 µM. Moreover, the IC50 in data set [6] came out at 0.02 µM.
Regarding `COC(=O)CCC/C=C(/c1cc(C)c2on(C)c(=O)c2c1)c1cc(C)c2oc(=O)n(C)c2c1`, the EC50 is 1.79 µM in data set [1], greater than 36.5 µM in data set [4] and 4.49 µM in data set [7]. For the same molecule, the half-life in data set [2] amounted to 0.46 min. Also, the CC50 was 36.5 µM in data set [3] and 11.1 µM in data set [5]. In data set [6], the IC50 amounted to 49.2 µM.
As for `COC(=O)c1cc(/C(=C\CCN2CCOC2=O)c2cc(C)c3on(C)c(=O)c3c2)cc(C)c1OC`, the EC50 in data set [1] was determined as 2.7 µM. In data set [2], this molecule returned a half-life of 22.1 min. The half-maximal cytotoxic concentration (CC50) in data set [5] came out at 16.3 µM. Moreover, in data set [6], the IC50 came out at 9.86 µM.
On to `COC(=O)CCC/C=C(/c1ccc(C#N)cc1)c1cc(C)c2oc(=O)n(C)c2c1`, for which the EC50 in data set [1] was 0.59 µM; in data set [4] it was greater than 51 µM; in data set [7] it was 1.49 µM. Further, the CC50 in data set [3] came to 51 µM; in data set [5], 21.9 µM. Also, in data set [6], the IC50 worked out at 1.2 µM.
With `COC(=O)CCC/C=C(/c1cccc(C#N)c1)c1cc(C)c2oc(=O)n(C)c2c1`, the EC50 in data set [1] stood at 1.73 µM. The molecule also gave a CC50 in data set [5] of 11.5 µM. Besides, the IC50 in data set [6] was 2.8 µM.
As to `COc1noc2c(C)cc(/C(=C\CCN3CCOC3=O)c3cc(C)c4on(C)c(=O)c4c3)cc12`, the results for the EC50 in data set [1], in data set [4] and in data set [7] were greater than 9.91 µM, greater than 1.12 µM and greater than 1.12 µM, respectively. The molecule further came in with a half-life in data set [2] greater than 1440 min. Besides, the CC50 is 1.12 µM in data set [3] and 1.54 µM in data set [5]. Moreover, the IC50 in data set [6] is 7.6 µM.
